Data set [1] deals with A-375. In words: Cell cycle arrest in human A375 cells assessed as accumulation at S phase at 10 uM after 24 hrs by propidium iodide staining based flow cytometry (reference value: 21.3%). Format: functional. (In flow cytometry, cells or beads pass a laser one at a time.)
In data set [2] the test system is A-375. The data set is described as follows: Cell cycle arrest in human A375 cells assessed as accumulation at G1 phase at 5 uM after 24 hrs by propidium iodide staining based flow cytometry (reference value: 73.6%). Format: functional.
The target in data set [3] is Dual specificity mitogen-activated protein kinase kinase; MEK1/2 (Homo sapiens, UniProt P36507+Q02750). The data set is described as follows: Inhibition of MEK1/2 (unknown origin). Type of data set: protein assay.
The nature of data set [4]: Antiproliferative activity against human WM1361 cells after 48 hrs by MTT assay. Format: functional. To be noted: WM1361, 48 h. The gist of the method:
(§1)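 MTT reduction assay. Cell lines grown to log phase in DMEM with 10% FBS (A375 in DMEM with sodium pyruvate added), seeded at 10⁴ cells/well in 96-well plates. Three replicate wells per concentration, each assay run three times, GI50 averaged.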
Background: Tetrazolium dyes change colour on reduction, which living cells bring about.

Data set [5] has as its target Mitogen-activated protein kinase 14 (Homo sapiens, UniProt Q16539). The data set is described as follows: Inhibition of N-terminal flag-tagged p38alpha (unknown origin) expressed in baculovirus expression system using MBP as substrate preincubated for 5 mins followed by substrate addition measured after 60 mins in presence of [gamma-32P]ATP by topcount scintillation method. The gist of the method: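 Baculovirus-expressed N-terminal FLAG-tagged kinases in 25 mM HEPES pH 7.5, 10 mM Mg acetate, 1 mM DTT, 0.5 µM ATP plus [γ-³²P]ATP, 50 µL. p38α: 100 ng enzyme, MBP substrate. JNK1: 10 ng enzyme, 1 µg c-Jun. Compound and enzyme preincubated 5 min, ATP started the reaction, 60 min at 30 °C. Stopped with 10% TCA, filtered, washed with 3% phosphoric acid, counted by TopCount.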

Data set [6] has as its system A-375. The data set is described as follows: Cell cycle arrest in human A375 cells assessed as accumulation at G2/M phase at 10 uM after 24 hrs by propidium iodide staining based flow cytometry (reference value: 5.1%). Type of data set: functional.
The target in data set [7] is Serine/threonine-protein kinase B-raf (Homo sapiens, UniProt P15056). In words: Inhibition of wild type BRAF in human WM1361 cells assessed as decrease in ERK1/2 phosphorylation up to 5 uM after 30 mins by Western blot analysis. Type of data set: cell-based. Background: A western blot detects proteins with antibodies after separation by electrophoresis.
Serine/threonine-protein kinase B-raf (Homo sapiens, UniProt P15056), sequence (P15056 whole entry): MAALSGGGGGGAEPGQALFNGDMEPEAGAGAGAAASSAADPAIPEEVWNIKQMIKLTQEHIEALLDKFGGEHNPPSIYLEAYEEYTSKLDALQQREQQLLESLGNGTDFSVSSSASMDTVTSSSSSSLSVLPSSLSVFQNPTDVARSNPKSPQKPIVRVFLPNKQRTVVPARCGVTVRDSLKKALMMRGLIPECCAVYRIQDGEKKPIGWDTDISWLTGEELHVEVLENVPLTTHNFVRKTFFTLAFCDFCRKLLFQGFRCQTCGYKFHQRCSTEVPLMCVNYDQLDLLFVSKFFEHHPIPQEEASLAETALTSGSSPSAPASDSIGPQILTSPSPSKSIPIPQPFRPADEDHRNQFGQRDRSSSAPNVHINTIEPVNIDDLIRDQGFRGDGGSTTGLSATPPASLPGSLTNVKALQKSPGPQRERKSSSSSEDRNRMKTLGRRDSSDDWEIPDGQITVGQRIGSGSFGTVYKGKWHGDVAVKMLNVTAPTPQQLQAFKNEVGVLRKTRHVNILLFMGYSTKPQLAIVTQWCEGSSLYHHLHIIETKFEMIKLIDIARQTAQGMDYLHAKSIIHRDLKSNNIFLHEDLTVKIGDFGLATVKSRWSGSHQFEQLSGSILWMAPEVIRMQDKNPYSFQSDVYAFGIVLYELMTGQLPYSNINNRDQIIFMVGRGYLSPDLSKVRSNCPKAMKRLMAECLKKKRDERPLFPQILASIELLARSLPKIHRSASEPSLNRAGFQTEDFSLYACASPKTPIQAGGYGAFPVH
Data set [8] deals with A-375. In words: Induction of apoptosis in human A375 cells assessed as early apoptotic cells at 2.5 uM after 24 hrs by Annexin V-FITC/PI staining based flow cytometry (reference value: 5.45%). Type of data set: functional.
Data set [9] deals with A-375. The data set is described as follows: Effect on total ERK1/2 protein level in human A375 cells after 30 mins by Western blot analysis. Type of data set: ADME, cell-based. Conditions: a-375, 0.5 h. The gist of the method:
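Western blot. Cells rinsed in cold PBS, lysed 30 min on ice in RIPA with protease inhibitors (1:100), cleared at 12,000 g, 4 °C. Protein measured by BCA, resolved by SDS-PAGE, transferred to PVDF, blocked in skim milk. Primary antibodies 1:500 overnight at 4 °C; secondary 1:5000 for 1 h at room temperature.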

In data set [10] the test system is A-375. In words: Cell cycle arrest in human A375 cells assessed as accumulation at G1 phase at 2 uM after 72 hrs by propidium iodide staining based flow cytometry (reference value: 73.6%). Format: functional.
Data set [11] has as its target Serine/threonine-protein kinase B-raf (Mus musculus, UniProt P28028, V600E). The data set is described as follows: Inhibition of mouse full length GST-tagged BRAF V600E mutant using recombinant human full length N-terminal His-tagged MEK1 as substrate preincubated for 1 hr followed by substrate addition measured after 25 mins.
Data set [12] concerns WM 266-4. In words: Antiproliferative activity against human WM266.4 cells after 48 hrs by MTT assay. Format: functional. Conditions: WM 266-4, 48 h. The gist of the method: as §1
The subject of data set [13] is A-375. The data set is described as follows: Antiproliferative activity against human A375 cells after 48 hrs by MTT assay. To be noted: A-375, 48 h. Type of data set: functional. The gist of the method: as §1
The test system of data set [14] is A-375. The data set is described as follows: Induction of apoptosis in human A375 cells assessed as necrotic cells at 2 uM after 24 hrs by Annexin V-FITC/PI staining based flow cytometry (reference value: 1.55%). Format: functional.
In data set [15] the test system is A-375. The data set is described as follows: Cell cycle arrest in human A375 cells assessed as accumulation at G2/M phase at 5 uM after 24 hrs by propidium iodide staining based flow cytometry (reference value: 5.1%). Format: functional.
Data set [16] has as its system A-375. The data set is described as follows: Induction of apoptosis in human A375 cells assessed as necrotic cells at 10 uM after 24 hrs by Annexin V-FITC/PI staining based flow cytometry (reference value: 1.61%). Format: functional.
For data set [17], the system named is A-375. The data set is described as follows: Induction of apoptosis in human A375 cells assessed as necrotic cells at 20 uM after 24 hrs by Annexin V-FITC/PI staining based flow cytometry (reference value: 1.61%). Format: functional.
The subject of data set [18] is A-375. In words: Induction of apoptosis in human A375 cells assessed as early apoptotic cells at 2 uM after 72 hrs by Annexin V-FITC/PI staining based flow cytometry (reference value: 5.42%). Type of data set: functional. The gist of the method:
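Apoptosis time course. A375 cells in 24-well plates (about 10⁵/well) at 2 µM for 0, 24, 48 and 72 h. Harvested by trypsin, washed in PBS, stained 15 min at room temperature in the dark with Annexin V-FITC/PI, analysed by flow cytometry.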

The subject of data set [19] is A-375. The data set is described as follows: Cell cycle arrest in human A375 cells assessed as accumulation at S phase at 2 uM after 48 hrs by propidium iodide staining based flow cytometry (reference value: 21.3%). Format: functional.
The test system of data set [20] is A-375. In words: Induction of apoptosis in human A375 cells assessed as viable cells at 10 uM after 24 hrs by Annexin V-FITC/PI staining based flow cytometry (reference value: 88.7%). Format: functional. To be noted: A-375, 24 h, read-out: Activity.
Data set [21] deals with A-375. The data set is described as follows: Induction of apoptosis in human A375 cells assessed as viable cells at 2 uM after 72 hrs by Annexin V-FITC/PI staining based flow cytometry (reference value: 89.4%). Type of data set: functional. To be noted: A-375, 72 h, read-out: Activity.

Active and inactive are the calls of the source. The rule behind the calls is not given here.

Serine/threonine-protein kinase B-raf (Mus musculus, UniProt P28028, V600E), sequence (P28028 whole entry, looked up, stated change not applied): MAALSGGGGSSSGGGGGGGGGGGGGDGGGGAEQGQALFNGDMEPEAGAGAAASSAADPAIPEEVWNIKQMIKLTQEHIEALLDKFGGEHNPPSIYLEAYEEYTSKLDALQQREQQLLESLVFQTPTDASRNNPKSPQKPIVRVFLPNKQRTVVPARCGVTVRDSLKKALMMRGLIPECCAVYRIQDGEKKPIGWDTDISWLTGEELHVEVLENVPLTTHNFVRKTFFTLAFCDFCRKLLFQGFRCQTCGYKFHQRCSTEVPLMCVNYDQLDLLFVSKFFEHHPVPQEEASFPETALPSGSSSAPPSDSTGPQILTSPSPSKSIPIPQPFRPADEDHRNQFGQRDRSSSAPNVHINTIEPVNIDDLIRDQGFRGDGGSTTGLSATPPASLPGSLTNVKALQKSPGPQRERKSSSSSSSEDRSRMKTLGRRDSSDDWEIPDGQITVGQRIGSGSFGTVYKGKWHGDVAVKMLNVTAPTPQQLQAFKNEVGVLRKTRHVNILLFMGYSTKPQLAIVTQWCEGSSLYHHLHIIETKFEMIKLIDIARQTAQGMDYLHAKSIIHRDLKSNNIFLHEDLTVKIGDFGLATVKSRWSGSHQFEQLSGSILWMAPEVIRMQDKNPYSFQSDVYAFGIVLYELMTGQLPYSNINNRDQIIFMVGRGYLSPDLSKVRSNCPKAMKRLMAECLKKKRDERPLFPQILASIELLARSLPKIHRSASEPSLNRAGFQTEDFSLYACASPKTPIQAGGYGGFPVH
Mitogen-activated protein kinase 14, sequence (Q16539 whole entry): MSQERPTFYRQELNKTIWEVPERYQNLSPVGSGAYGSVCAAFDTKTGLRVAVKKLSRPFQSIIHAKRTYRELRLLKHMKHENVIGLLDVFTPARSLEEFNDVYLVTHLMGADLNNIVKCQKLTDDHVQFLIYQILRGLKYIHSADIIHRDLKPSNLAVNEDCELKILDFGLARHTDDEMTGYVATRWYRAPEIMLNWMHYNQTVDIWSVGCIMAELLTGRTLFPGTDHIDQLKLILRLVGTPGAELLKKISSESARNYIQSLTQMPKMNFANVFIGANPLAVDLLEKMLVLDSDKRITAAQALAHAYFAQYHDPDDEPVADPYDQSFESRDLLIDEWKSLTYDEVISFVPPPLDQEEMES

In the case of `COc1cccc(C2=NN(C(=S)Nc3ccccc3)C(c3ccc4c(c3)OCCO4)C2)c1` (stereo unspecified), the Activity in [1] is on record as 13.8%; in data set [2], 61.3%; in [6] it was 18.1%; in [8], 16.7%; in data set [9], “Non-Toxic”; in data set [10], 35.6%. The Activity in data set [14] is given as 2.56%; in data set [15], 10.3%; in data set [16], 2.6%; in data set [17], 3.25%; in data set [18], 20.2%; in [19], 26.2%. The figures for the IC50 in [3], in [5] and in [11] were 195000 nM, over 200000 nM and 60 nM, respectively. Moreover, the GI50 in [4] was over 200000 nM; in data set [12] it was 1380 nM; in [13], 520 nM. The inhibition result in data set [7] is “inactive”. The viability at 10 µM in [20] was 41.5%. Besides, the viability at 2 µM in data set [21] came out at 71.1%.

The IC50 is the concentration needed to halve the response being measured. The term GI50 denotes the concentration giving 50% growth inhibition. Higher therefore signals lower sensitivity of the cells.
